Experimental data collected from several papers.
Cell line: K562
Effect on: cell growth or viability

| Structure (SMILES) | test | conditions | quantity | result |
| --- | --- | --- | --- | --- |
| COc1cccc(Oc2ccccc2NC(=O)CNC(=O)c2cccc3ccccc23)c1 | SRB | 48 h | GI50 | 0.129 µM |
| COC(=O)CCC1=CC2C=CC=CC1C2C1CCCCC1=O (centres unmarked) | flow cytometry | – | IC50 | 0.062 µM |
| COc1ccc2nccc(N3CCc4c(cc(Cn5ccnc5)cc4-c4cn(C)nc4C(F)(F)F)C3=O)c2c1 | ATP luminescence | 5 days | GI50 | 13 µM |
| COc1ccc(C(=O)/C=C/c2ccc3c(c2)OCCO3)cc1S(N)(=O)=O | SRB | 10 µM | inhibition | 83% |
| CCCCCCCCC1=CC2C=CC=CC1C2C1CCCCC1=O (centres unmarked) | flow cytometry | – | IC50 | 0.041 µM |
| CNC(=O)c1cc(OC)cc2c(N3CCc4c(cc(Cn5ccnc5)cc4-c4cn(C)nc4C(F)(F)F)C3=O)ccnc12 | ATP luminescence | 5 days | GI50 | 9.7 µM |
| COc1ccccc1S(=O)(=O)Nc1ccc2c(c1)CN(C)C(=O)N2 | ATP luminescence | – | GI50 | > 20 µM |
| COc1ccc(C(=O)/C=C/c2cccc3ccccc23)cc1S(N)(=O)=O | SRB | 48 h | GI50 | 1.7 µM |
